Activity calls are given as the source filed them. No cut-off for these calls is given here.
How the values were obtained:
[1] = system: Dermatophagoides pteronyssinus; experiment: Acaricidal activity against Dermatophagoides pteronyssinus assessed as mortality at 6.4 to 8 ug/cm2 after 24 to 72 hr by fabric disk assay relative to untreated control; assay type: functional, organism-based
Summary of the method: (§1)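 Test material in 20 µL ethanol is applied to a 5 cm black cotton fabric disk, and control disks get ethanol alone. After drying 30 s, each disk goes into a covered 5 cm Petri dish with 25 adult mites (7–10 days old), held at 25 ± 1 °C, 75% RH, in darkness. Mortality is scored at 24, 48 and 72 h under a 20× binocular microscope, dead meaning no appendage movement when prodded with a pin. Three replicates; mean ± SE reported.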

[2] = system: Dermatophagoides farinae; experiment: Acaricidal activity against Dermatophagoides farinae after 24 hr by fabric disk assay; assay type: functional
[3] = system: Dermatophagoides farinae; experiment: Acaricidal activity against Dermatophagoides farinae assessed as mortality at 6.4 ug/cm2 after 24 hr by fabric disk assay relative to untreated control; assay type: functional; summary of the method: as §1
[4] = system: Dermatophagoides farinae; experiment: Acaricidal activity against Dermatophagoides farinae assessed as mortality at 8 ug/cm2 after 48 hr by fabric disk assay relative to untreated control; assay type: functional; summary of the method: as §1
[5] = system: Dermatophagoides farinae; experiment: Acaricidal activity against Dermatophagoides farinae assessed as mortality at 8 ug/cm2 after 72 hr by fabric disk assay relative to untreated control; assay type: functional; summary of the method: as §1
[6] = system: Dermatophagoides pteronyssinus; experiment: Acaricidal activity against Dermatophagoides pteronyssinus after 24 hr by fabric disk assay; assay type: functional
[7] = system: Dermatophagoides farinae; experiment: Acaricidal activity against Dermatophagoides farinae assessed as mortality at 6.4 ug/cm2 after 48 hr by fabric disk assay relative to untreated control; assay type: functional; summary of the method: as §1
[8] = system: Dermatophagoides farinae; experiment: Acaricidal activity against Dermatophagoides farinae assessed as mortality at 6.4 ug/cm2 after 72 hr by fabric disk assay relative to untreated control; assay type: functional; summary of the method: as §1
[9] = system: Dermatophagoides farinae; experiment: Acaricidal activity against Dermatophagoides farinae assessed as mortality at 8 ug/cm2 after 24 hr by fabric disk assay relative to untreated control; assay type: functional; summary of the method: as §1
[10] = system: Dermatophagoides farinae; experiment: Acaricidal activity against Dermatophagoides farinae assessed as mortality at 9.6 ug/cm2 after 48 hr by fabric disk assay relative to untreated control; assay type: functional; summary of the method: as §1
[11] = system: Dermatophagoides farinae; experiment: Acaricidal activity against Dermatophagoides farinae assessed as mortality at 12.7 ug/cm2 after 48 hr by fabric disk assay relative to untreated control; assay type: functional; summary of the method: as §1
[12] = system: Dermatophagoides pteronyssinus; experiment: Acaricidal activity against Dermatophagoides pteronyssinus assessed as mortality at 9.6 to 12.7 ug/cm2 after 24 to 72 hr by fabric disk assay relative to untreated control; assay type: functional, organism-based
Summary of the method: (§2)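 Contact bioassay: compound in 20 µL ethanol applied to 5 cm black cotton fabric disks, air-dried 30 s, then placed in Petri dishes with 25 adult mites (7-10 days old). Held at 25 ± 1 °C, 75% RH, in darkness. Controls received ethanol only. Triplicate; mean ± SE.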

[13] = system: Dermatophagoides farinae; experiment: Acaricidal activity against Dermatophagoides farinae assessed as mortality at 9.6 ug/cm2 after 24 hr by fabric disk assay relative to untreated control; assay type: functional; summary of the method: as §1
[14] = system: Dermatophagoides farinae; experiment: Acaricidal activity against Dermatophagoides farinae assessed as mortality at 12.7 ug/cm2 after 72 hr by fabric disk assay relative to untreated control; assay type: functional; summary of the method: as §1
[15] = system: Dermatophagoides farinae; experiment: Acaricidal activity against Dermatophagoides farinae assessed as mortality at 12.7 ug/cm2 after 24 hr by fabric disk assay relative to untreated control; assay type: functional; summary of the method: as §1
[16] = system: Dermatophagoides farinae; experiment: Acaricidal activity against Dermatophagoides farinae assessed as mortality at 9.6 ug/cm2 after 72 hr by fabric disk assay relative to untreated control; assay type: functional; summary of the method: as §1
[17] = system: Dermatophagoides farinae; experiment: Acaricidal activity against Dermatophagoides farinae assessed as mortality at 50.9 ug/cm2 after 72 hr by fabric disk assay relative to untreated control; assay type: functional; summary of the method: as §1
[18] = system: Dermatophagoides farinae; experiment: Acaricidal activity against Dermatophagoides farinae assessed as mortality at 38.2 ug/cm2 after 72 hr by fabric disk assay relative to untreated control; assay type: functional; summary of the method: as §1
[19] = system: Dermatophagoides farinae; experiment: Acaricidal activity against Dermatophagoides farinae assessed as mortality at 38.2 ug/cm2 after 48 hr by fabric disk assay relative to untreated control; assay type: functional; summary of the method: as §1
[20] = system: Dermatophagoides farinae; experiment: Acaricidal activity against Dermatophagoides farinae assessed as mortality at 38.2 ug/cm2 after 24 hr by fabric disk assay relative to untreated control; assay type: functional; summary of the method: as §1
[21] = system: Dermatophagoides pteronyssinus; experiment: Acaricidal activity against Dermatophagoides pteronyssinus assessed as mortality at 38.2 to 50.9 ug/cm2 after 24 to 72 hr by fabric disk assay relative to untreated control; assay type: functional, organism-based; summary of the method: as §2
[22] = system: Dermatophagoides farinae; experiment: Acaricidal activity against Dermatophagoides farinae assessed as mortality at 50.9 ug/cm2 after 24 hr by fabric disk assay relative to untreated control; assay type: functional; summary of the method: as §1
[23] = system: Dermatophagoides farinae; experiment: Acaricidal activity against Dermatophagoides farinae assessed as mortality at 50.9 ug/cm2 after 48 hr by fabric disk assay relative to untreated control; assay type: functional; summary of the method: as §1
[24] = system: Dermatophagoides pteronyssinus; experiment: whole plant or invertebrate; assay type: functional; conditions: 24 h
[25] = system: Dermatophagoides farinae; experiment: whole plant or invertebrate; assay type: functional; conditions: 24 h
[26] = system: Dermatophagoides pteronyssinus; experiment: whole plant or invertebrate; assay type: functional; conditions: 24 h; remark: listed apart in the source
[27] = system: Dermatophagoides farinae; experiment: whole plant or invertebrate; assay type: functional; conditions: 24 h; remark: listed apart in the source
[28] = system: Dermatophagoides farinae; experiment: Acaricidal activity against Dermatophagoides farinae assessed as mortality at 15.9 ug/cm2 after 48 hr by fabric disk assay relative to untreated control; assay type: functional; summary of the method: as §1
[29] = system: Dermatophagoides farinae; experiment: Acaricidal activity against Dermatophagoides farinae assessed as mortality at 19.1 ug/cm2 after 48 hr by fabric disk assay relative to untreated control; assay type: functional; summary of the method: as §1
[30] = system: Dermatophagoides farinae; experiment: Acaricidal activity against Dermatophagoides farinae assessed as mortality at 19.1 ug/cm2 after 72 hr by fabric disk assay relative to untreated control; assay type: functional; summary of the method: as §1
[31] = system: Dermatophagoides farinae; experiment: Acaricidal activity against Dermatophagoides farinae assessed as mortality at 15.9 ug/cm2 after 72 hr by fabric disk assay relative to untreated control; assay type: functional; summary of the method: as §1
[32] = system: Dermatophagoides farinae; experiment: Acaricidal activity against Dermatophagoides farinae assessed as mortality at 19.1 ug/cm2 after 24 hr by fabric disk assay relative to untreated control; assay type: functional; summary of the method: as §1
[33] = system: Dermatophagoides farinae; experiment: Acaricidal activity against Dermatophagoides farinae assessed as mortality at 15.9 ug/cm2 after 24 hr by fabric disk assay relative to untreated control; assay type: functional; summary of the method: as §1
[34] = system: Dermatophagoides pteronyssinus; experiment: Acaricidal activity against Dermatophagoides pteronyssinus assessed as mortality at 15.9 to 19.1 ug/cm2 after 24 to 72 hr by fabric disk assay relative to untreated control; assay type: functional, organism-based; summary of the method: as §2

| Structure (SMILES) | Activity [1] | LD50 [2] [microg/cm2] | mortality at 6.4 µg/cm2 [3] [%] | mortality at 8 µg/cm2 [4] [%] | mortality at 8 µg/cm2 [5] [%] | LD50 [6] [microg/cm2] | mortality at 6.4 µg/cm2 [7] [%] | mortality at 6.4 µg/cm2 [8] [%] | mortality at 8 µg/cm2 [9] [%] | mortality at 25.5 µg/cm2 [24] [%] | mortality at 25.5 µg/cm2 [25] [%] | mortality at 25.5 µg/cm2 [26] [%] | mortality at 25.5 µg/cm2 [27] [%] | other results |
| --- | --- | --- | --- | --- | --- | --- | --- | --- | --- | --- | --- | --- | --- | --- |
| CC=Cc1ccc(O)c(OC)c1 (mixture of isomers) [CIS/TRANS-ISOEUGENOL] | Active | 5.17 | 66 | 92 | 92 | 1.55 | 66 | 66 | 92 |  |  |  |  |  |
| O=C(OCc1ccccc1)c1ccccc1 [BENZYL BENZOATE] |  | 9.22 |  |  |  | 6.59 |  |  |  |  |  |  |  | mortality at 9.6 µg/cm2 [10]: 47%; mortality at 12.7 µg/cm2 [11]: 96%; Activity [12]: Active; mortality at 9.6 µg/cm2 [13]: 47%; mortality at 12.7 µg/cm2 [14]: 96%; mortality at 12.7 µg/cm2 [15]: 85%; mortality at 9.6 µg/cm2 [16]: 47% |
| CCN(CC)C(=O)c1cccc(C)c1 [DIETHYLTOLUAMIDE] |  | 37.59 |  |  |  | 17.98 |  |  |  |  |  |  |  | mortality at 50.9 µg/cm2 [17]: 85%; mortality at 38.2 µg/cm2 [18]: 41%; mortality at 38.2 µg/cm2 [19]: 41%; mortality at 38.2 µg/cm2 [20]: 41%; Activity [21]: Active; mortality at 50.9 µg/cm2 [22]: 79%; mortality at 50.9 µg/cm2 [23]: 83% |
| C=CCc1ccc(O)c(OC)c1 [EUGENOL] | Active | 5.47 | 50 | 85 | 85 | 3.71 | 50 | 50 | 85 | 21 | 100 | 100 | 11 |  |
| C=CCc1ccc(OC(C)=O)c(OC)c1 [EUGENYL ACETATE] |  | 14.16 |  |  |  | 5.41 |  |  |  | 17 | 100 | 100 | 12 | mortality at 15.9 µg/cm2 [28]: 65%; mortality at 19.1 µg/cm2 [29]: 88%; mortality at 19.1 µg/cm2 [30]: 88%; mortality at 15.9 µg/cm2 [31]: 65%; mortality at 19.1 µg/cm2 [32]: 88%; mortality at 15.9 µg/cm2 [33]: 65%; Activity [34]: Active |
| C/C=C\c1ccc(O)c(OC)c1 [ISOEUGENOL] |  |  |  |  |  |  |  |  |  | 32 | 100 | 100 | 21 |  |

Source: ChEMBL document CHEMBL3045697, “Acaricidal activity of clove bud oil compounds against Dermatophagoides farinae and Dermatophagoides pteronyssinus (Acari: Pyroglyphidae)” (2003)
